Laboratory results published in ChEMBL document CHEMBL3627671, “Novel derivatives of nitro-substituted salicylic acids: Synthesis, antimicrobial activity and cytotoxicity” (Bioorg Med Chem, 2015).
Values after ≈ are worked out from the molar mass of the structure shown.

How the values were obtained:
[1] = test system: Mycobacterium tuberculosis; experiment: Antimycobacterial activity against Mycobacterium tuberculosis H37Rv 331/88 after 14 days; type: functional; settings: H37Rv 331/88, 336 h
[2] = test system: Mycobacterium tuberculosis; experiment: Antimycobacterial activity against Mycobacterium tuberculosis H37Rv 331/88 after 21 days; type: functional; settings: H37Rv 331/88, 504 h
Mycobacterium avium [3] = experiment: Antimycobacterial activity against Mycobacterium avium 330/80 after 14 days; type: functional; settings: 330/80, 336 h
Mycobacterium avium [4] = experiment: Antimycobacterial activity against Mycobacterium avium 330/80 after 21 days; type: functional; settings: 330/80, 504 h
Mycobacterium kansasii [5] = experiment: Antimycobacterial activity against Mycobacterium kansasii 235/80 after 7 days; type: functional; settings: 235/80, 168 h
How it was run: (§1)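 Šula's semisynthetic medium micromethod at 37 °C, read after 7, 14 and 21 days. The 1.0 McFarland suspension was diluted 10^-4. MIC determined. 6509/96 is a clinical isolate.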

Mycobacterium kansasii [6] = experiment: Antimycobacterial activity against Mycobacterium kansasii 235/80 after 14 days; type: functional; settings: 235/80, 336 h; how it was run: as §1
Mycobacterium kansasii [7] = experiment: Antimycobacterial activity against Mycobacterium kansasii 235/80 after 21 days; type: functional; settings: 235/80, 504 h; how it was run: as §1
Mycobacterium kansasii [8] = experiment: Antimycobacterial activity against Mycobacterium kansasii 6509/96 after 7 days; type: functional; settings: 6509/96, 168 h; how it was run: as §1
Mycobacterium kansasii [9] = experiment: Antimycobacterial activity against Mycobacterium kansasii 6509/96 after 14 days; type: functional; settings: 6509/96, 336 h; how it was run: as §1
Mycobacterium kansasii [10] = experiment: Antimycobacterial activity against Mycobacterium kansasii 6509/96 after 21 days; type: functional; settings: 6509/96, 504 h; how it was run: as §1
HepG2 = experiment: Cytotoxicity against human HepG2 cells after 24 hrs […]; type: cell-based; settings: HepG2, 24 h
[11] = Selectivity index, ratio of CI50 for human HepG2 cells to MIC100 for Mycobacterium tuberculosis H37Rv 331/88

Compound | MIC [1] [µM] | MIC [2] [µM] | MIC (Mycobacterium avium [3]) [µM] | MIC (Mycobacterium avium [4]) [µM] | MIC (Mycobacterium kansasii [5]) [µM] | MIC (Mycobacterium kansasii [6]) [µM] | MIC (Mycobacterium kansasii [7]) [µM] | MIC (Mycobacterium kansasii [8]) [µM] | MIC (Mycobacterium kansasii [9]) [µM] | MIC (Mycobacterium kansasii [10]) [µM] | IC50 (HepG2) [µM] | Selectivity Index [11]
O=C(Nc1cccc(C(F)(F)F)c1)c1cccc([N+](=O)[O-])c1O | 32 (≈ 10.4 µg/mL) | 32 (≈ 10.4 µg/mL) | 500 (≈ 163 µg/mL) | 500 (≈ 163 µg/mL) | 32 (≈ 10.4 µg/mL) | 62.5 (≈ 20.4 µg/mL) | 62.5 (≈ 20.4 µg/mL) | 125 (≈ 40.8 µg/mL) | 250 (≈ 81.6 µg/mL) | 250 (≈ 81.6 µg/mL) | 8.9 | 0.278
O=C(Nc1ccc(Cl)c(Cl)c1)c1cccc([N+](=O)[O-])c1O | 16 (≈ 5.23 µg/mL) | 32 (≈ 10.5 µg/mL) | 250 (≈ 81.8 µg/mL) | 250 (≈ 81.8 µg/mL) | 32 (≈ 10.5 µg/mL) | 62.5 (≈ 20.4 µg/mL) | 62.5 (≈ 20.4 µg/mL) | 62.5 (≈ 20.4 µg/mL) | 62.5 (≈ 20.4 µg/mL) | 62.5 (≈ 20.4 µg/mL) | 5.9 | 0.184
O=C(Nc1cc(C(F)(F)F)cc(C(F)(F)F)c1)c1cccc([N+](=O)[O-])c1O | 8 (≈ 3.15 µg/mL) | 8 (≈ 3.15 µg/mL) | 125 (≈ 49.3 µg/mL) | 125 (≈ 49.3 µg/mL) | 16 (≈ 6.31 µg/mL) | 32 (≈ 12.6 µg/mL) | 32 (≈ 12.6 µg/mL) | 32 (≈ 12.6 µg/mL) | 32 (≈ 12.6 µg/mL) | 32 (≈ 12.6 µg/mL) | 7.4 | 0.925
O=C(Nc1ccc(C(F)(F)F)cc1)c1cccc([N+](=O)[O-])c1O | 32 (≈ 10.4 µg/mL) | 32 (≈ 10.4 µg/mL) | 250 (≈ 81.6 µg/mL) | 250 (≈ 81.6 µg/mL) | 62.5 (≈ 20.4 µg/mL) | 125 (≈ 40.8 µg/mL) | 125 (≈ 40.8 µg/mL) | 62.5 (≈ 20.4 µg/mL) | 62.5 (≈ 20.4 µg/mL) | 125 (≈ 40.8 µg/mL) | 8 | 0.25
